ChEMBL document CHEMBL3632612, “Discovery of WQ-3810: Design, synthesis, and evaluation of 7-(3-alkylaminoazetidin-1-yl)fluoro-quinolones as orally active antibacterial agents” (Eur J Med Chem, 2015)
pIC50: −log10 of the molar value. In brackets after ≈: the same amount, converted by molar mass.

How the values were obtained:
Klebsiella pneumoniae [1] = assay: Antibacterial activity against Klebsiella pneumoniae KC-1 assessed as growth inhibition at 128 to 0.002 mg/L incubated for 18 hrs at 37 degC by agar dilution method; format: functional; conditions: KC-1, 18 h
Method in brief: (§1)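 Agar dilution on Mueller Hinton agar per Japanese Society of Chemotherapy standard method; about 10⁴ cfu inoculated onto plates holding two-fold dilution series; incubation 37°C, 18 h; MIC read as growth endpoint.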

Klebsiella pneumoniae [2] = assay: Antibacterial activity against Klebsiella pneumoniae DT-S assessed as growth inhibition at 128 to 0.002 mg/L incubated for 18 hrs at 37 degC by agar dilution method; format: functional; method in brief: as §1
Salmonella typhimurium = assay: Antibacterial activity against Salmonella typhimurium IFO13245 assessed as growth inhibition at 128 to 0.002 mg/L incubated for 18 hrs at 37 degC by agar dilution method; format: functional, Salmonella enterica subsp. enterica serovar Typhimurium; conditions: Salmonella enterica, IFO13245, 18 h; method in brief: as §1
Enterobacter cloacae = assay: Antibacterial activity against Enterobacter cloacae IFO13535 assessed as growth inhibition at 128 to 0.002 mg/L incubated for 18 hrs at 37 degC by agar dilution method; format: functional; conditions: IFO13535, 18 h; method in brief: as §1
Proteus vulgaris = assay: Antibacterial activity against Proteus vulgaris IFO3167 assessed as growth inhibition at 128 to 0.002 mg/L incubated for 18 hrs at 37 degC by agar dilution method; format: functional; conditions: IFO3167, 18 h; method in brief: as §1
Proteus mirabilis = assay: Antibacterial activity against Proteus mirabilis IFO3849 assessed as growth inhibition at 128 to 0.002 mg/L incubated for 18 hrs at 37 degC by agar dilution method; format: functional; conditions: IFO3849, 18 h; method in brief: as §1
Serratia marcescens [3] = assay: Antibacterial activity against Serratia marcescens IFO3736 assessed as growth inhibition at 128 to 0.002 mg/L incubated for 18 hrs at 37 degC by agar dilution method; format: functional; conditions: IFO3736, 18 h; method in brief: as §1
Serratia marcescens [4] = assay: Antibacterial activity against Serratia marcescens T-55 assessed as growth inhibition at 128 to 0.002 mg/L incubated for 18 hrs at 37 degC by agar dilution method; format: functional; conditions: T-55, 18 h; method in brief: as §1
Morganella morganii = assay: Antibacterial activity against Morganella morganii W1026 assessed as growth inhibition at 128 to 0.002 mg/L incubated for 18 hrs at 37 degC by agar dilution method; format: functional; conditions: W1026, 18 h; method in brief: as §1
Providencia rettgeri = assay: Antibacterial activity against Providencia rettgeri W1008 assessed as growth inhibition at 128 to 0.002 mg/L incubated for 18 hrs at 37 degC by agar dilution method; format: functional; conditions: W1008, 18 h; method in brief: as §1
Pseudomonas aeruginosa [5] = assay: Antibacterial activity against Pseudomonas aeruginosa IFO3445 assessed as growth inhibition at 128 to 0.002 mg/L incubated for 18 hrs at 37 degC by agar dilution method; format: functional; conditions: IFO3445, 18 h; method in brief: as §1
Pseudomonas aeruginosa [6] = assay: Antibacterial activity against Pseudomonas aeruginosa E-2 assessed as growth inhibition at 128 to 0.002 mg/L incubated for 18 hrs at 37 degC by agar dilution method; format: functional; conditions: E-2, 18 h; method in brief: as §1
Pseudomonas aeruginosa [7] = assay: Antibacterial activity against Pseudomonas aeruginosa 15846 assessed as growth inhibition at 128 to 0.002 mg/L incubated for 18 hrs at 37 degC by agar dilution method; format: functional; conditions: Pseudomonas aeruginosa, 15846, 18 h; method in brief: as §1
[8] = system: Acinetobacter calcoaceticus; assay: Antibacterial activity against Acinetobacter calcoaceticus Ac-54 assessed as growth inhibition at 128 to 0.002 mg/L incubated for 18 hrs at 37 degC by agar dilution method; format: functional; conditions: Ac-54, 18 h; method in brief: as §1
[9] = Drug excretion in Sprague-Dawley rat urine at 10 mg/kg, po after 24 hrs by HPLC; format: ADME, organism-based; conditions: read-out: Drug excretion
Method in brief: (§2)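 Six-week male Sprague-Dawley rats, fasted overnight; oral dose suspended in 0.5% methylcellulose, iv dose dissolved in 0.04 N NaOH. Urine from intact rats in metabolic cages, bile from bile duct-cannulated rats, 0–24 h. Bile alkaline-hydrolysed (1 N NaOH, 37°C, 1 h) to convert glucuronides; HPLC with UV 290 nm and internal standard; % of dose; mean ± S.D., three rats.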

[10] = Drug excretion in Sprague-Dawley rat bile assessed as unmetabolized form at 10 mg/kg, po after 24 hrs by HPLC; format: ADME, organism-based; conditions: read-out: Drug excretion; method in brief: as §2
[11] = Drug excretion in Sprague-Dawley rat urine at 5 mg/kg, iv after 24 hrs by HPLC; format: ADME, organism-based; conditions: read-out: Drug excretion; method in brief: as §2
[12] = Drug excretion in Sprague-Dawley rat bile assessed as unmetabolized form at 5 mg/kg, iv after 24 hrs by HPLC; format: ADME, organism-based; conditions: read-out: Drug excretion; method in brief: as §2
[13] = Oral drug absorption in Sprague-Dawley rat at 10 mg/kg, po after 24 hrs by HPLC; format: ADME, organism-based; conditions: in vivo
Method in brief: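 Absorption rate computed as total urinary plus biliary excretion (% of dose, summed means) after oral dosing divided by total after iv dosing; excretion measured in fasted male Sprague-Dawley rats by HPLC over 24 h, bile glucuronides alkaline-hydrolysed.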

[14] = Solubility of the compound in JP2 solution at pH 6.8 after 24 hrs at 25 degC by HPLC; format: physicochemical
Method in brief: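 Excess solid shaken in JP2 (50 mM potassium dihydrogenphosphate, pH 6.8) at 25°C for 24 h to equilibrium, filtered 0.45 µm; filtrate concentration by reversed-phase UPLC, UV 290 nm; mean ± S.D., n=3.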

[15] = Passive permeability of the compound after 5 hrs at 25 degC by PAMPA assay; format: physicochemical; conditions: read-out: Peff
Method in brief: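 PAMPA: 10 µM compound in PBS with 5% MeOH in donor, PBS acceptor; 25°C, 5 h; both sides quantified by HPLC; Peff derived from donor/acceptor concentrations, volumes, 0.3 cm² filter area and 18,000 s; mean ± S.D., n=3.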

[16] = Drug excretion in Sprague-Dawley rat at 10 mg/kg, po after 24 hrs by HPLC; format: ADME, organism-based; conditions: in vivo, read-out: Drug excretion; method in brief: as §2
[17] = Drug excretion in Sprague-Dawley rat assessed as unmetabolized form at 5 mg/kg, iv after 24 hrs by HPLC; format: ADME, organism-based; conditions: in vivo, read-out: Drug excretion; method in brief: as §2
DNA gyrase = DNA gyrase (Escherichia coli, UniProt P0AES4+P0AES6); assay: Inhibition of Escherichia coli DNA gyrase preincubated for 5 mins at 37 degC before addition of relaxed pBR322 as substrate by supercoiling assay; format: protein-complex assay
Escherichia coli [18] = assay: Antibacterial activity against Escherichia coli NIHJ assessed as growth inhibition at 128 to 0.002 mg/L incubated for 18 hrs at 37 degC by agar dilution method; format: functional; method in brief: as §1
Escherichia coli [19] = assay: Antibacterial activity against Escherichia coli KC-14 assessed as growth inhibition at 128 to 0.002 mg/L incubated for 18 hrs at 37 degC by agar dilution method; format: functional; conditions: KC-14, 18 h; method in brief: as §1
Escherichia coli [20] = assay: Antibacterial activity against Escherichia coli 177 assessed as growth inhibition at 128 to 0.002 mg/L incubated for 18 hrs at 37 degC by agar dilution method; format: functional; conditions: Escherichia coli, 177, 18 h; method in brief: as §1
Citrobacter freundii = assay: Antibacterial activity against Citrobacter freundii IFO1268 assessed as growth inhibition at 128 to 0.002 mg/L incubated for 18 hrs at 37 degC by agar dilution method; format: functional; conditions: IFO1268, 18 h; method in brief: as §1

Compound	MIC (Klebsiella pneumoniae [1]) [µg/mL]	MIC (Klebsiella pneumoniae [2]) [µg/mL]	MIC (Salmonella typhimurium) [µg/mL]	MIC (Enterobacter cloacae) [µg/mL]	MIC (Proteus vulgaris) [µg/mL]	MIC (Proteus mirabilis) [µg/mL]	MIC (Serratia marcescens [3]) [µg/mL]	MIC (Serratia marcescens [4]) [µg/mL]	MIC (Morganella morganii) [µg/mL]	MIC (Providencia rettgeri) [µg/mL]	MIC (Pseudomonas aeruginosa [5]) [µg/mL]	MIC (Pseudomonas aeruginosa [6]) [µg/mL]	MIC (Pseudomonas aeruginosa [7]) [µg/mL]	MIC [8] [µg/mL]	dose excreted at 24 h [9] [%]	pIC50 (DNA gyrase)	MIC (Escherichia coli [18]) [µg/mL]	MIC (Escherichia coli [19]) [µg/mL]	MIC (Escherichia coli [20]) [µg/mL]	MIC (Citrobacter freundii) [µg/mL]	further results
CNC1CN(c2c(F)cc3c(=O)c(C(=O)O)cn(-c4nc(N)c(F)cc4F)c3c2C)C1	0.077 (≈ 0.178 µM)	0.077 (≈ 0.178 µM)	0.077 (≈ 0.178 µM)	0.077 (≈ 0.178 µM)	0.077 (≈ 0.178 µM)	0.077 (≈ 0.178 µM)	0.077 (≈ 0.178 µM)	0.077 (≈ 0.178 µM)	0.077 (≈ 0.178 µM)	0.077 (≈ 0.178 µM)	0.077 (≈ 0.178 µM)	0.077 (≈ 0.178 µM)	0.077 (≈ 0.178 µM)	0.077 (≈ 0.178 µM)	13	6.26	0.006 (≈ 0.0138 µM)	0.006 (≈ 0.0138 µM)	0.006 (≈ 0.0138 µM)	0.077 (≈ 0.178 µM)	dose excreted at 24 h [10]: 16%; dose excreted at 24 h [11]: 49%; dose excreted at 24 h [12]: 41%; Fa at 24 h [13]: 31%; solubility at 24 h [14]: 3.1 µg/mL (≈ 7.15 µM); Papp at 5 h [15]: 0.19 ×10⁻⁶ cm/s; dose excreted at 24 h [16]: 28%; dose excreted at 24 h [17]: 90%
Cc1c(N2CC(N)C2)c(F)cc2c(=O)c(C(=O)O)cn(-c3nc(N)c(F)cc3F)c12	0.061 (≈ 0.145 µM)	0.061 (≈ 0.145 µM)	0.061 (≈ 0.145 µM)	0.061 (≈ 0.145 µM)	0.061 (≈ 0.145 µM)	0.061 (≈ 0.145 µM)	0.061 (≈ 0.145 µM)	0.061 (≈ 0.145 µM)	0.061 (≈ 0.145 µM)	0.061 (≈ 0.145 µM)	0.061 (≈ 0.145 µM)	0.061 (≈ 0.145 µM)	0.061 (≈ 0.145 µM)	0.061 (≈ 0.145 µM)	4	6.54	0.004 (≈ 0.00954 µM)	0.004 (≈ 0.00954 µM)	0.004 (≈ 0.00954 µM)	0.061 (≈ 0.145 µM)	dose excreted at 24 h [10]: 4.2%; dose excreted at 24 h [11]: 44%; dose excreted at 24 h [12]: 41%; Fa at 24 h [13]: 9.6%; solubility at 24 h [14]: 27 µg/mL (≈ 64.4 µM); Papp at 5 h [15]: 0.12 ×10⁻⁶ cm/s; dose excreted at 24 h [16]: 8.2%; dose excreted at 24 h [17]: 85%
Cc1c(N2CC(NC(C)(C)C)C2)c(F)cc2c(=O)c(C(=O)O)cn(-c3nc(N)c(F)cc3F)c12	0.57 (≈ 1.2 µM)	0.57 (≈ 1.2 µM)	0.57 (≈ 1.2 µM)	0.57 (≈ 1.2 µM)	0.57 (≈ 1.2 µM)	0.57 (≈ 1.2 µM)	0.57 (≈ 1.2 µM)	0.57 (≈ 1.2 µM)	0.57 (≈ 1.2 µM)	0.57 (≈ 1.2 µM)	0.57 (≈ 1.2 µM)	0.57 (≈ 1.2 µM)	0.57 (≈ 1.2 µM)	0.57 (≈ 1.2 µM)		6.16	0.038 (≈ 0.0799 µM)	0.038 (≈ 0.0799 µM)	0.038 (≈ 0.0799 µM)	0.57 (≈ 1.2 µM)	
